Experimental data: ChEMBL document CHEMBL2321650, “Novel HldE-K inhibitors leading to attenuated Gram negative bacterial virulence” (J Med Chem, 2013)
Converted amounts (≈) assume the structure as drawn. The source made the active and inactive calls. No cut-off for these calls is given here.

How the values were obtained:
HepG2 = assay: Cytotoxicity against human HepG2 cells after overnight incubation by one cell proliferation assay; assay type: cell-based
Outline: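 HepG2 cells at 2 × 10⁴ per well in EMEM with 10% FBS, grown overnight at 37 °C in 5% CO₂. Medium then replaced by compound dilutions in medium with 2% DMSO for overnight incubation. Viability read by CellTiter Aqueous One MTS absorbance at 490 nm.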

Escherichia coli [1] = assay: Antimicrobial activity against acrAB, tolC-deficient Escherichia coli str. K-12 substr. MG1655 after overnight incubation in absence of erythromycin; assay type: functional
Outline: (§1)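 Broth microdilution MIC in cation-adjusted MHB, final inoculum 5 × 10⁵ CFU/mL from early-to-log preculture; serial compound dilutions in 2% DMSO, overnight at 35 °C, growth scored visually. Each strain tested with and without erythromycin (1 μg/mL for K12 ΔacrAB ΔtolC, 8 μg/mL for K1 wild type, 1 μg/mL for K1 ΔtolC).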

[2] = Inhibition of Serratia marcescens NEM017811 hldE-K expressed in Escherichia coli BL21 using beta-heptose 7-phosphate as substrate incubated for 30 mins prior to substrate addition measured after 30 mins by luminescence assay
Outline: (§2)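 HldE kinase luminescence assay as for E. coli, with enzyme at 20 nM for K. pneumoniae, 20 nM for N. meningitidis and 10 nM for S. marcescens. Heptose 7-phosphate and ATP each at 0.2 μM; 30 min preincubation and 30 min reaction at room temperature.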

Escherichia coli [3] = assay: Antimicrobial activity against acrAB, tolC-deficient Escherichia coli str. K-12 substr. MG1655 after 18 to 22 hrs; assay type: functional
Klebsiella pneumoniae = assay: Inhibition of Klebsiella pneumoniae ATCC 700603 hldE-K expressed in Escherichia coli BL21 using beta-heptose 7-phosphate as substrate incubated for 30 mins prior to substrate addition measured after 30 mins by luminescence assay; settings: ATCC 700603, BL21; outline: as §2
Escherichia coli [4] = assay: Antimicrobial activity against acrAB, tolC-deficient Escherichia coli str. K-12 substr. MG1655 after overnight incubation in presence of erythromycin; assay type: functional; outline: as §1
Escherichia coli [5] = assay: Antimicrobial activity against tolC-deficient Escherichia coli O18:K1:H7 after overnight incubation in absence of erythromycin; assay type: functional; outline: as §1
Escherichia coli [6] = assay: Antimicrobial activity against acrAB, tolC-deficient Escherichia coli str. K-12 substr. MG1655 assessed as inhibition of LPS synthesis at 2 ug/mL after 5 hrs by silver staining-based electrophoretic analysis; assay type: functional
Outline: (§3)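 Exponential LB cultures diluted to 5 × 10⁵ CFU/mL, incubated with compound (from water/DMSO 50/50) at 37 °C about 5 h to OD 0.2−0.4. OD-normalized pellets were PBS-washed, SDS-denatured at 95−100 °C, proteinase K-treated 1 h at 55 °C, and run on 16% SDS-PAGE with silver staining. The lowest dose yielding Re-LPS was recorded.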

Escherichia coli [7] = assay: Antimicrobial activity against tolC-deficient Escherichia coli O18:K1:H7 assessed as inhibition of LPS synthesis at 16 ug/mL after 5 hrs by silver staining-based electrophoretic analysis; assay type: functional, organism-based; outline: as §3
Escherichia coli [8] = assay: Antimicrobial activity against tolC-deficient Escherichia coli O18:K1:H7 after overnight incubation in presence of erythromycin; assay type: functional; outline: as §1
[9] = Inhibition of Escherichia coli O18:K1 C7 hldE-K expressed in Escherichia coli BL21 using beta-heptose 7-phosphate as substrate incubated for 30 mins prior to substrate addition measured after 30 mins by luminescence assay
Outline: (§4)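 E. coli HldE (His-tagged, IPTG-induced, Ni-NTA-purified), 3 nM, preincubated 30 min at room temperature with inhibitor in Hepes pH 7.5, MnCl₂, KCl, 0.012% Triton-X100, DTT, MBP. Reaction with 0.2 μM heptose 7-phosphate and 0.2 μM ATP, 30 min at room temperature. Remaining ATP read by luciferase/luciferin luminescence; 6−10 concentrations fitted to a Langmuir model for IC50.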

[10] = Inhibition of Escherichia coli O18:K1 C7 ribokinase expressed in Escherichia coli BL21 using D-ribose as substrate incubated for 30 mins prior to substrate addition measured after 30 mins by luminescence assay
Outline: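 Ribokinase run as the HldE kinase assay: purified E. coli ribokinase at 0.6 nM, 3 μM D-ribose, 3 μM ATP. Inhibitor preincubated 30 min, reaction run 30 min at room temperature, luciferase luminescence read-out, IC50 from 6−10 concentrations.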

[11] = Inhibition of Neisseria meningitidis 2C43 hldE-K expressed in Escherichia coli BL21 using beta-heptose 7-phosphate as substrate incubated for 30 mins prior to substrate addition measured after 30 mins by luminescence assay; outline: as §2
Escherichia coli [12] = assay: Inhibition of Escherichia coli O18:K1 C7 hldE-K expressed in Escherichia coli BL21 using D-manno-heptose 7-phosphate as substrate incubated for 30 mins prior to substrate addition measured after 30 mins by luminescence assay; outline: as §4
[13] = Competitive reversible inhibition of Escherichia coli O18:K1 C7 hldE-K expressed in Escherichia coli BL21 using D-manno-heptose 7-phosphate as substrate incubated for 30 mins prior to substrate addition measured after 30 mins by double reciprocal plot analysis in presence of ATP
Outline: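 ATP competition on E. coli HldE-K at 2 μM D-manno-heptose 7-phosphate with varied ATP. Initial velocities read by luciferase luminescence and analysed as a double reciprocal plot of 1/v versus 1/[ATP].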

Escherichia coli [14] = assay: Inhibition of Escherichia coli O18:K1 C7 hldE-K expressed in Escherichia coli BL21 using beta-heptose 7-phosphate as substrate incubated for 30 mins prior to substrate addition measured after 30 mins by luminescence assay in presence of Triton-X 100
Outline: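 E. coli HldE kinase luminescence assay with Triton-X100 at 100 μM to 1 mM added to test for promiscuous, aggregation-type inhibition. Otherwise 3 nM enzyme, 30 min inhibitor preincubation, and 30 min reaction with heptose 7-phosphate and ATP at room temperature.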

Escherichia coli [15] = assay: Antimicrobial activity against wild type Escherichia coli O18:K1:H7 after overnight incubation; assay type: functional; outline: as §1
Escherichia coli [16] = assay: Antimicrobial activity against hldE-deficient Escherichia coli O18:K1:H7 after overnight incubation; assay type: functional

For O=C(COc1ccc2sc(CNc3nncc(-c4c(Cl)cccc4Cl)n3)nc2c1)NCCO, the Activity (HepG2) was over 32 µg/mL, the MIC (Escherichia coli [1]) was over 32 µg/mL and the IC50 [2] was 76 nM. For the same compound, the MIC (Escherichia coli [3]) was over 32 µg/mL, the IC50 (Klebsiella pneumoniae) was 150 nM and the MIC (Escherichia coli [4]) was 2 µg/mL. For the same compound, the MIC (Escherichia coli [5]) was over 32 µg/mL, the inhibition (Escherichia coli [6]) was “Active” and the inhibition (Escherichia coli [7]) was “Active”. For the same compound, the MIC (Escherichia coli [8]) was 16 µg/mL, the IC50 [9] was 49 nM and the IC50 [10] was over 300000 nM. For the same compound, the IC50 [11] was 1900 nM.
For COc1cccc(OC)c1-c1cnnc(NCc2nc3ccccc3s2)n1, the inhibition (Escherichia coli [12]) was “Active”, the Ki [13] was 2500 nM and the IC50 [9] was 2000 nM. The inhibition (Escherichia coli [14]) was “Active”.
In the case of CO[C@H]1/C=C/O[C@@]2(C)Oc3c(C)c(O)c4c(O)c(c(/C=N/N5CCN(C)CC5)c(O)c4c3C2=O)NC(=O)/C(C)=C\C=C\[C@H](C)[C@H](O)[C@@H](C)[C@@H](O)[C@@H](C)[C@H](OC(C)=O)[C@@H]1C [RIFAMPIN], the MIC (Escherichia coli [15]) is reported as 8 µg/mL (≈ 9.72 µM) and the MIC (Escherichia coli [16]) is reported as 0.125 µg/mL (≈ 0.152 µM).
Work on CC[C@H]1OC(=O)[C@H](C)C(=O)[C@H](C)[C@@H](O[C@@H]2O[C@H](C)C[C@H](N(C)C)[C@H]2O)[C@](C)(OC)C[C@@H](C)C(=O)[C@H](C)[C@H]2N(CCCCn3cnc(-c4cccnc4)c3)C(=O)O[C@]12C [TELITHROMYCIN] yielded an MIC (Escherichia coli [15]) of 8 µg/mL (≈ 9.85 µM) and an MIC (Escherichia coli [16]) of 0.25 µg/mL (≈ 0.308 µM).
Work on CC[C@H]1OC(=O)[C@H](C)[C@@H](O[C@H]2C[C@@](C)(OC)[C@@H](O)[C@H](C)O2)[C@H](C)[C@@H](O[C@@H]2O[C@H](C)C[C@H](N(C)C)[C@H]2O)[C@](C)(O)C[C@@H](C)C(=O)[C@H](C)[C@@H](O)[C@]1(C)O [ERYTHROMYCIN] yielded an MIC (Escherichia coli [15]) of 32 µg/mL (≈ 43.6 µM) and an MIC (Escherichia coli [16]) of 0.5 µg/mL (≈ 0.681 µM).
